{"source": "paper PMC6842100", "about": "(Molecular neurobiology, 2019)", "key": {"apoE-TR mice": {"test_system": "apoE-TR mice", "assay": "Mouse Aβ BBB clearance model: human Aβ", "assay_type": "in vivo", "conditions": "SB-3CT 25 mg/kg i.p., plasma human Aβ(1-42) ELISA, n = 4"}, "[1]": {"test_system": "in vitro model of the BBB (HBMEC monolayer)", "assay": "Paracellular marker", "assay_type": "cell-based, human", "conditions": "each SB-3CT concentration (0.1, 0.5, 1, 5, 10μM), data not shown", "procedure,_shortened": "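HBMEC were seeded at 100,000 cells/cm² on fibronectin-coated (4 µg/cm²) 0.4 µm-pore inserts (0.3 cm²) to form a polarized monolayer. Inserts holding test compound were exposed to wells with 10 kD lucifer yellow dextran at 37 °C. Basolateral was sampled at time 0 and apical at 0, 30 and 60 min (basolateral-to-apical). Apparent permeability = 1/AC0 × dQ/dt, compared with control.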"}, "LRP1": {"test_system": "LRP1", "assay": "Aβ-induced soluble LRP1 in HBMEC media upon MMP9 inhibition", "assay_type": "cell-based, human", "conditions": "Aβ(1-42) 2μM plus inhibitor 1μM, 48 hours at 37°C, ELISA, n = 3"}, "LDLR": {"test_system": "LDLR", "assay": "Aβ-induced soluble LDLR in HBMEC media upon MMP9 inhibition", "assay_type": "cell-based, human", "conditions": "Aβ(1-42) 2μM plus inhibitor 1μM, 48 hours at 37°C, ELISA, n = 3"}, "HBMEC": {"test_system": "HBMEC", "assay": "LDH cytotoxicity assay in HBMEC extracellular media", "assay_type": "cell-based, human", "conditions": "48 hours at 37°C, data not shown"}}}
{"compound": "O=S(=O)(CC1CS1)c1ccc(Oc2ccccc2)cc1", "note": "(stereo not shown) [SB-3CT]", "values": [{"measurement": "extent of Aβ BBB elimination in SB-3CT-treated apoE4-TR mice versus apoE3-TR animals", "setting": "apoE-TR mice", "result": "the same as that observed in the apoE3-TR animals"}, {"measurement": "BBB monolayer integrity: movement of 10kDa lucifer yellow dextran vs control", "setting": "[1]", "result": "no difference"}, {"measurement": "decrease of soluble LRP1 levels compared to Aβ alone", "setting": "LRP1", "result": "approximately 40%"}, {"measurement": "reduction of soluble LDLR levels compared to Aβ alone", "setting": "LDLR", "result": "approximately 40%"}]}
{"compound": "CNC(=O)[C@@H](NC(=O)[C@H](CC(C)C)[C@H](O)C(=O)NO)C(C)(C)C", "note": "[marimastat]", "values": [{"measurement": "reduction of soluble LDLR levels compared to Aβ alone", "setting": "LDLR", "result": "approximately 40%"}]}
{"compound": "Aβ(1-42): unlabeled human beta-amyloid (1-42) peptide, purchased from Invitrogen, used in monomeric form", "values": [{"measurement": "LDH release", "setting": "HBMEC; 20μM Aβ", "result": "significant increase in LDH release"}, {"measurement": "cellular toxicity (LDH cytotoxicity assay)", "setting": "HBMEC; Aβ concentrations 0 to 2μM", "result": "no cellular toxicity was observed"}]}
